Source: ChEMBL document CHEMBL1131206, “Synthesis, anticonvulsant activity, and structure-activity relationships of sodium channel blocking 3-aminopyrroles” (J Med Chem, 1998)

How the values were obtained:
[1] = tested on: Rattus norvegicus; experiment: Minimal motor impairment activity by Rotarod test in rat following p.o. administration.; format: functional; details: po
Outline: (§1)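 Minimal motor impairment in male Sprague–Dawley rats (100 g) after oral dosing was judged at the time of peak effect. The criterion was overt ataxia, abnormal gait and stance, and/or loss of placing response and muscle tone. Groups had at least eight rats across various doses, and the median impairing dose with its 95% confidence interval was calculated.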

[2] = tested on: Rattus norvegicus; experiment: Anticonvulsant activity was measured by maximal electroshock seizure test in rat by po administration at 30 mg/kg; format: functional
Outline: (§2)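 Maximal electroshock test in male albino Sprague–Dawley rats (100 g) after oral dosing, run at the previously determined time of peak effect. At least eight rats per group received various doses until at least two points lay between 0% and 100% protection. ED50 with 95% confidence interval was calculated. Single-dose entries report percent protection at that dose.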

[3] = tested on: Mus musculus; experiment: Minimal motor impairment activity by Rotarod test in mice following i.p. administration.; format: functional; details: ip
Outline: (§3)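 Rotorod neurotoxicity test in male albino CF No. 1 mice dosed ip, run at the time of peak effect. Impairment was defined as failure to keep equilibrium for 60 s in each of three trials on the rotating rod. With groups of at least eight mice across various doses, the median motor-impairing dose and its 95% confidence interval were calculated.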

[4] = tested on: Mus musculus; experiment: Anticonvulsant activity was measured by maximal electroshock seizure test in mice by ip administration at 30 mg/kg; format: functional; details: route intraperitoneal
Outline: (§4)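 Male albino CF No. 1 mice (18–25 g) were dosed ip and tested by maximal electroshock at the previously determined time of peak effect. Groups of at least eight mice received various doses until at least two points fell between 0% and 100% protection. ED50 and its 95% confidence interval were calculated. Single-dose entries give protection percentage at the indicated dose.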

[5] = tested on: Mus musculus; experiment: Anticonvulsant activity was measured by maximal electroshock seizure test in mice by ip administration; format: functional; outline: as §4
[6] = tested on: Rattus norvegicus; experiment: Anticonvulsant activity was measured by maximal electroshock seizure test in rat by po administration; format: functional; outline: as §2
[7] = Partition coefficient (logP); format: physicochemical; details: octanol/water
[8] = tested on: Rattus norvegicus; experiment: Anticonvulsant activity was measured by maximal electroshock seizure test in rat by po administration at 50 mg/kg; format: functional; outline: as §2
[9] = tested on: Rattus norvegicus; experiment: Anticonvulsant activity was measured by maximal electroshock seizure test in rat by po administration at 25 mg/kg; format: functional; outline: as §2
[10] = tested on: Rattus norvegicus; experiment: Anticonvulsant activity was measured by maximal electroshock seizure test in rat by po administration at 50 mg/kg dose; format: functional; outline: as §2
[11] = tested on: Mus musculus; experiment: Anticonvulsant activity was measured by maximal electroshock seizure test in mice by ip administration at 100 mg/kg dose; format: functional; details: route intraperitoneal; outline: as §4
[12] = tested on: Rattus norvegicus; experiment: Anticonvulsant activity was measured by maximal electroshock seizure test in rat by po administration; No effective response; format: functional, organism-based; outline: as §2
[13] = tested on: Mus musculus; experiment: Anticonvulsant activity was measured by maximal electroshock seizure test in mice by ip administration; No effective response; format: functional, organism-based; outline: as §4
[14] = tested on: Rattus norvegicus; experiment: Minimal motor impairment activity of the compound was measured by […] in rat by po administration; No effective response; format: functional, organism-based; outline: as §1
[15] = tested on: Mus musculus; experiment: Minimal motor impairment activity of the compound was measured by Rotarod test in mice by ip administration; No effective response; format: functional, organism-based; outline: as §3
[16] = tested on: Rattus norvegicus; experiment: Anticonvulsant activity in corneal kindled rats was determined when 80 mg/kg was administered orally; format: functional; details: route oral
Outline: (§5)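 Male Sprague–Dawley rats were kindled by daily corneal stimulation (8 mA, 60 Hz, 4 s) until they reached 10 consecutive stage 5 seizures (rearing and falling with clonus). The drug was then given orally, and seizure score was recorded as mean ± variation. Abolition of the generalized stage 4–5 seizure served as the endpoint.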

[17] = tested on: Rattus norvegicus; experiment: Anticonvulsant activity in corneal kindled rats was determined when 20 mg/kg was administered orally; format: functional; details: route oral; outline: as §5
[18] = tested on: Rattus norvegicus; experiment: Anticonvulsant activity in corneal kindled rats was determined when 40 mg/kg was administered orally; format: functional; details: route oral; outline: as §5
[19] = tested on: Rattus norvegicus; experiment: Anticonvulsant activity in corneal kindled rats was determined when 10 mg/kg was administered orally; format: functional; details: route oral; outline: as §5
[20] = tested on: Rattus norvegicus; experiment: Anticonvulsant activity in corneal kindled rats was determined when 50 mg/kg was administered orally; format: functional; details: route oral
Outline: (§6)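 Corneally kindled male Sprague–Dawley rats (100 g), stimulated daily via corneal electrodes (8 mA, 60 Hz, 4 s) until 10 consecutive stage 5 seizures. Drug was dosed orally at 0.04 mL/10 g body weight. Seizure severity was scored after dosing, with abolition of the generalized stage 4/5 seizure (clonus, rearing and falling) as the endpoint.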

[21] = tested on: Rattus norvegicus; experiment: Anticonvulsant activity in corneal kindled rats was determined when 25 mg/kg was administered orally; format: functional; details: route oral; outline: as §6
[22] = tested on: Rattus norvegicus; experiment: Anticonvulsant activity in corneal kindled rats was determined when 100 mg/kg was administered orally; format: functional; details: route oral; outline: as §6
[23] = tested on: Rattus norvegicus; experiment: Anticonvulsant activity in corneal kindled rats was determined when 75 mg/kg was administered orally; format: functional; details: route oral; outline: as §6
[24] = tested on: Mus musculus; experiment: Anticonvulsant activity was measured by maximal electroshock seizure test in mice by ip administration at 100 mg/kg; format: functional; details: route intraperitoneal; outline: as §4

Row | Compound | ED50 [1] [mg/kg] | ED50 [3] [mg/kg] | ED50 [5] [mg/kg] | ED50 [6] [mg/kg] | logP [7] | further results
1 | CCOC(=O)c1[nH]cc(-c2ccc(Cl)cc2)c1N1CCN(C)CC1 | < 25 | < 25 | – | – | – | Protection [2]: 100%; Protection [4]: 100%
2 | COC(=O)c1c(N2CCOCC2)c(-c2ccc(Cl)cc2)cn1C(=O)c1ccccc1 | > 500 | 175 | 43.7 | 14 | 5.5 | –
3 | COC(=O)c1c(N2CCOCC2)c(-c2ccc(Cl)cc2)cn1C(C)=O | > 250 | 35.4 | 33.1 | 13.6 | 3.5 | –
4 | Clc1ccc(-c2c[nH]nc2N2CCOCC2)cc1 | > 50 | 300 | 47 | – | – | Protection [8]: 100%
5 | O=C(O)c1[nH]cc(-c2ccc(Cl)cc2)c1N1CCOCC1 | > 25 | > 300 | – | – | 1.8 | Protection [9]: 75%
6 | CN(C)C(=O)c1[nH]cc(-c2ccc(Cl)cc2)c1N1CCOCC1 | – | – | – | – | 3.1 | –
7 | N#Cc1[nH]cc(-c2ccc(Cl)cc2)c1N1CCOCC1 | > 50 | > 300 | – | – | 3.5 | Protection [10]: 100%; Protection [11]: 30%
8 | COCCNC(=O)c1[nH]cc(-c2ccc(Cl)cc2)c1N1CCOCC1 | – | – | – | – | 3.3 | –
9 | CCOC(=O)c1[nH]cc(-c2ccc(Cl)cc2)c1N1CCOCC1 | > 500 | 158 | 49.9 | 7.9 | 3.9 | –
10 | COC(=O)c1c(N2CCOCC2)c(-c2ccc(Cl)cc2)cn1C(=O)N1CCOCC1 | – | – | – | – | 3.1 | –
11 | Clc1ccc(-c2cnoc2N2CCOCC2)cc1 | – | – | – | – | – | ED50 [12]: No effective response; ED50 [13]: No effective response; ED50 [14]: No effective response; ED50 [15]: No effective response
12 | NC(=O)N1c2ccccc2C=Cc2ccccc21 [CARBAMAZEPINE] | 361 | 47.8 | 9.9 | 11.9 | – | Seizure score [16]: 2; Seizure score [17]: 4.5; Seizure score [18]: 3.8; Seizure score [19]: 4.8
13 | COC(=O)c1[nH]cc(-c2ccc(Cl)cc2)c1N1CCN(c2ccccc2)CC1 | > 500 | > 500 | 175 | 12.5 | 4.4 | –
14 | C=CCNC(=O)c1[nH]cc(-c2ccc(Cl)cc2)c1N1CCOCC1 | – | – | – | – | 3.7 | –
15 | COC(=O)c1[nH]cc(-c2ccc(Br)cc2)c1N1CCOCC1 | > 500 | 166 | 27.8 | 2.5 | 3.8 | Seizure score [20]: 3.7; Seizure score [21]: 4.3; Seizure score [22]: 1.9; Seizure score [23]: 1.7
16 | COC(=O)c1[nH]cc(-c2ccccc2C)c1N1CCOCC1 | > 50 | > 100 | – | – | 2.8 | Protection [8]: 50%; Protection [24]: 60%
